# PHOSPHO1 block: blocks human PHOSPHO1 phosphatase activity; Q8TCT1; recombinant PHOSPHO1, absorbance phosphatase assay; inhibition, % at 13.3 µM; 290,000 tested, 1.1% active; in the data active = inhibition above about 60%
# Efa HMGR inh: blocks class II HMG-CoA reductase of Enterococcus faecalis | purified E. faecalis HMGR, NADPH absorbance 340 nm kinetic | inhibition, % at 10 µM | 190,000 tested, 0.41% active | AID 1066;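 active = inhibition above a set limit, the median over all tested compounds plus 3 SD, cut at about 9.5% in these data; inconclusive = no clear call, values can overlap the other calls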;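 note: enzyme runs in reverse so mevalonate oxidation gives rising NADPH absorbance; 0% = complete reaction with DMSO and 100% = background rate lacking mevalonate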
# RanGTP-Imp inh: inhibitors of RanGTP-importin-beta interaction, primary screen, biochemical, FRET, CFP-Ran, YFP-importin-beta, homogeneous; 300,000 tested, 1.1% active; cell-free CFP-Ran/YFP-importin-beta FRET ratio; AID 2216; inhibition, % (concentration not given with the values);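 active = more than half of the replicate wells show a fall in the fluorescence ratio signal beyond about 16%, limit read from the data, passing the limit was not always enough; inconclusive = exactly half of the replicate wells pass the set limit; inactive = fewer than half of replicates pass the limit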;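 note: 0% = DMSO wells and 100% = Ran loaded with GDP instead of GTP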
# Runt-CBFb FRET: blocks binding of human RUNX1 Runt domain to CBFb. Q01196+Q13951. Cerulean-Runt/Venus-CBFb FRET ratio 530/480, 1 h. inhibition, % at 20 µM. 220,000 tested, 0.46% active. AID 1496;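 active = inhibition over about 50% at 20 µM in the single-dose screen, limit read from the data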;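 note: 0% = DMSO wells and 100% = excess unlabeled CBFb competitor control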
#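 Assay system: Cerulean-tagged RUNX1 Runt domain (FRET donor) fusion protein / Amount: 100 nM each of Venus-CBFb and Cerulean-Runt domain / Medium: Tris buffer pH 7.5 with salts and BSA / Also added: Venus-CBFb 100 nM / Schedule: 1 h complex formation plus 1 h compound treatment, room temperature / Signal: FRET fluorescence / Read-out: loss of energy transfer signal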
# Runt-SMMHC FRET: blocks binding of human RUNX1 Runt domain to CBFb-SMMHC; Q01196+Q13951; Cerulean-Runt/Venus-CBFb-SMMHC FRET ratio 530/480, 1 h; inhibition, % at 20 µM; 220,000 tested, 0.74% active; AID 1434;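 active = mean inhibition across duplicate retests at 20 µM reaching about 50%, limit read from the data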;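 note: 0% = DMSO wells and 100% = wells with excess untagged CBFb-SMMHC; inhibitors lower the FRET ratio by blocking Runt binding to CBFb-SMMHC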
# Wee1 stabilizer: human Wee1 degradation inhibition, primary screen. 220,000 tested, 1.2% active. reporter increase, % at 5 µM. P30291. HeLa Luc-Wee1K328M stability, luciferase luminescence; 100% = proteasome inhibitor MG132 effect;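 active = activation above the mean of all tested compounds plus 3 SD, set per screening run, cut at about 8.8% in these data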;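 note: cells exposed to compound for 20 h before luminescence read; 0% = DMSO alone and 100% = MG132 at 30 µM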
# Target sequence (P30291 whole entry K328M): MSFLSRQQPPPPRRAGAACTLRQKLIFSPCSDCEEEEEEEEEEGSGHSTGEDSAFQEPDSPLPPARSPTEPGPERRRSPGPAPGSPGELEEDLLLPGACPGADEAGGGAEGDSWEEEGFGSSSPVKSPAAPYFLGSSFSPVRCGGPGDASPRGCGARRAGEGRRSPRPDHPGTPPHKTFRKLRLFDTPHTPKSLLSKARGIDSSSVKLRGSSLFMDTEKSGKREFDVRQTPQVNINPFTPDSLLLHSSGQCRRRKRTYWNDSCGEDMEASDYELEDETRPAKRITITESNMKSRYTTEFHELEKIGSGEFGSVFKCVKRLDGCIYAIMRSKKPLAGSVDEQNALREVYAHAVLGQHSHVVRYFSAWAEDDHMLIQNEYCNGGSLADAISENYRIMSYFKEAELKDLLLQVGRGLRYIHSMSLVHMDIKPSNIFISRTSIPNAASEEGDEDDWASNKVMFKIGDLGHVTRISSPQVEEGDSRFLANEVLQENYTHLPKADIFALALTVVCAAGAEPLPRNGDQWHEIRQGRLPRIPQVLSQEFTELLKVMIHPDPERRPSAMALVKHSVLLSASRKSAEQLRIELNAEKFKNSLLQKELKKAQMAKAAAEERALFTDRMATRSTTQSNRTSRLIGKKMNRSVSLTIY
# * hit, by the source's call; ? = inconclusive; nt = no result shown. Rows were chosen to be rich in hits. Some 3.4% of all compounds tested hit in one or more screens of this group.
SMILES,PHOSPHO1 block,Efa HMGR inh,RanGTP-Imp inh,Runt-CBFb FRET,Runt-SMMHC FRET,Wee1 stabilizer
CCCn1c(N2CCN(CC(=O)c3c(C)n(C)c4ccccc34)CC2)nc2c1c(=O)[nH]c(=O)n2C,4,1,-2,-3,3,-1
O=c1c2c(nc3c(-c4cccc(Br)c4)c[nH]n13)CCCC2,62*,1,-4,0,-4,-1
CCOc1ccc(C2C=C(c3ccc(F)cc3)Nc3ncnn32)cc1 (stereo unspecified),24,-6,-7,18,63*,0
CC(C)CN(CC(C)C)C(=O)COc1ccccc1C(N)=O,12,-3,?,1,2,9.9*
O=C(CSc1n[nH]c(-c2ccncc2)n1)c1ccccc1,33,1,3,0,-2,-1
CCC(=O)Nc1sc2c(c1C(N)=O)CCN(Cc1ccccc1)C2,25,nt,134*,nt,nt,nt
Cc1cccn2c(=O)c3cc(C(=O)NC4CCCCC4)c(=N)n(CCN4CCOCC4)c3nc12,46,nt,113*,97*,128*,4
Cc1cccc(C)c1NC(=O)C1c2cccc[n+]2CC(=O)N1Cc1ccc2c(c1)OCO2 (stereo unspecified),-2,-5,4,1,7,4
CCOC(=O)NN=C1CCC(c2ccccc2)CC1 (stereo unspecified),-8,nt,-5,nt,nt,nt
CC(=O)c1ccc(N2C(=O)C3C(C2=O)C(C(=O)c2ccc(Cl)cc2)N2CCCC32)cc1 (stereo unspecified),-65,-8,nt,-1,-34,11*
COc1ccc(CNC(=O)CN(C(=O)c2csnn2)c2ccc(C(C)=O)cc2)cc1,42,nt,1,nt,nt,nt
O=C1CSC(=S)N1Cc1cccnc1,-30,-6,-6,-2,-6,3
CN(C)Cc1c(O)c(Cl)cc2c3c(c(=O)oc12)CCCC3,9,-1,43*,88*,59*,-1
COC(=O)c1ccc(/C=C(\C#N)c2nc3ccccc3s2)cc1,38,-14,0,-8,-8,-3
COc1ccc(-c2c(N)n[nH]c2C)cc1OC,39,15*,5,0,-2,0
COc1ccc(-c2cnnc(N/N=C/c3ccc(O)c(OC)c3)n2)cc1,0,-2,0,-1,2,4
Cn1c(N)c(C(=O)Nc2ccc3ccccc3c2)sc1=S,96*,-2,-5,26,8,-3
NNc1nc(-c2ccccc2Cl)c2cc(Br)ccc2n1,44,nt,3,nt,nt,nt
COc1cc(NC(=O)[C@H](C)NC(=O)N2CCn3c2nc2ccccc23)cc(OC)c1,44,nt,1,nt,nt,nt
Cc1ccc2nc(N(CCCN(C)C)C(=O)CCc3ccccc3)sc2c1,-9,0,-1,-1,1,4
CCSc1nnc(NC(=O)C2Cc3ccccc3CN2C(=O)c2ccco2)s1 (stereo unspecified),61*,-6,-5,3,-1,0
COc1cc(NS(=O)(=O)c2ccc(N/C=C\C(=O)c3ccc(OC)c(OC)c3)cc2)nc(OC)n1,9,-3,1,38,83*,-3
O=C(NCCc1ccccn1)C1CCCN1S(=O)(=O)c1ccc(Cl)cc1 (stereo unspecified),6,nt,-4,nt,nt,nt
CC1=C(C(=O)N2CCOCC2)C(c2cccc3ccccc23)NC(=S)N1 (stereo unspecified),-11,-5,5,7,3,11*
CN(CC(=O)Nc1cccc(F)c1)C(=O)c1ccc(N2CCCC2)c([N+](=O)[O-])c1,nt,nt,-1,nt,nt,nt
SMILES,PHOSPHO1 block,Efa HMGR inh,RanGTP-Imp inh,Runt-CBFb FRET,Runt-SMMHC FRET,Wee1 stabilizer
CC(C)C(=O)NC(NC(=S)Nc1cccc2cccnc12)C(Cl)(Cl)Cl (stereo unspecified),-102,nt,-2,nt,3,1
COc1ccc(N2CC(C(=O)N3CCC(c4nc5ccccc5[nH]4)CC3)CC2=O)cc1 (stereo unspecified),nt,nt,2,nt,nt,nt
COc1ccc(CCNC(=O)Cc2ccc(NC3=NC4CS(=O)(=O)CC4S3)cc2)c(OC)c1 (stereo unspecified),33,nt,-2,nt,nt,nt
CCOc1ccc2nc(NCCCNS(=O)(=O)c3ccccc3)c(C#N)cc2c1,11,2,134*,80*,61*,7
O=C(COc1ccc(Cl)cc1)NCCN1CCCCC1,5,10*,2,-1,-4,0
O=S(=O)(/N=C(/Sc1ccccc1)c1ccccc1)c1ccccc1,100*,4,5,15,12,-1
COCc1nnc(NS(=O)(=O)c2ccc(NC(C)=O)cc2)s1,23,0,-7,0,0,9.9*
CCOCCCNC(=S)NCCCNc1nc2ccc(C)cc2cc1C#N,-20,-2,nt,93*,89*,-1
Cc1ccc(S(=O)(=O)c2nnn3c2nc(N2CCN(c4ccccn4)CC2)c2ccccc23)cc1C,22,nt,1,nt,nt,nt
COc1ccc(CCNC(=O)c2cc(-c3ccncc3)nc3c(Cl)cccc23)cc1OC,34,1,4,-8,4,7
O=C(Nc1ccccn1)C1CCN(S(=O)(=O)c2ccc(Cl)cc2)CC1,nt,nt,3,nt,nt,nt
CN(C(=S)NC(=O)c1ccccc1)C1CCCCC1,9,nt,1,nt,nt,nt
CCOc1ccc(S(=O)(=O)N(CCO)CCO)cc1-c1nc2c(C(C)(C)C)nn(C)c2c(=O)[nH]1,-12,1,5,-14,2,-2
CC(=O)c1cccc(CN2CCN(Cc3ccc(F)cc3)C(CCO)C2)c1 (stereo unspecified),60*,-3,0,0,-5,-1
CCCCP(=O)(CCCC)Cc1ccccc1O,25,-3,-2,-1,0,9.4*
COc1ccc(/C=N/NC(=O)c2nn(-c3ccc(Cl)cc3)c(=O)c3c(N)scc23)cc1,100*,-3,-1,12,-2,4
O=C(c1cc([N+](=O)[O-])ccc1Cl)N1CCN(c2ccccn2)CC1,18,11*,-1,2,-2,-1
S=c1[nH]nc(Nc2cccc(Cl)c2)s1,80*,1,-1,47,48,0
Cc1ccc(-c2cc3c(nn2)-c2ccccc2C3=O)cc1,24,nt,4,1,-1,-5
CCn1nc(NC(=O)Cc2ccc(OC)cc2)c2cc3cc(C)ccc3nc21,12,nt,19*,22,39,0
O=C(NC1CCN(C(=S)NCc2ccco2)CC1)NC12CC3CC(CC(C3)C1)C2,89*,-7,-2,20,19,1
Cc1cc(C)cc(N=Cc2c(O)c3ccccc3oc2=O)c1,-16,5,-5,3,87*,-1
Cc1occc1-c1nnc(SCC(=O)Nc2c(F)cccc2F)n1C,nt,nt,2,nt,nt,nt
CCN(CC)c1ccc2cc(-c3nnc(-c4ccncc4)o3)c(=O)oc2c1,0,-3,nt,18,63*,0
COC(=O)[C@H](Cc1ccccc1)NC(=O)C1CCN(C(=O)[C@H](C)NS(=O)(=O)c2ccc(C)cc2)CC1,33,nt,-1,nt,nt,nt

# Screening results: PubChem, several laboratories
